What all share (type): cell-based
Assay [1] concerns the target T1, Estrogen receptor (Homo sapiens) (UniProt P03372).
T1 sequence (whole entry): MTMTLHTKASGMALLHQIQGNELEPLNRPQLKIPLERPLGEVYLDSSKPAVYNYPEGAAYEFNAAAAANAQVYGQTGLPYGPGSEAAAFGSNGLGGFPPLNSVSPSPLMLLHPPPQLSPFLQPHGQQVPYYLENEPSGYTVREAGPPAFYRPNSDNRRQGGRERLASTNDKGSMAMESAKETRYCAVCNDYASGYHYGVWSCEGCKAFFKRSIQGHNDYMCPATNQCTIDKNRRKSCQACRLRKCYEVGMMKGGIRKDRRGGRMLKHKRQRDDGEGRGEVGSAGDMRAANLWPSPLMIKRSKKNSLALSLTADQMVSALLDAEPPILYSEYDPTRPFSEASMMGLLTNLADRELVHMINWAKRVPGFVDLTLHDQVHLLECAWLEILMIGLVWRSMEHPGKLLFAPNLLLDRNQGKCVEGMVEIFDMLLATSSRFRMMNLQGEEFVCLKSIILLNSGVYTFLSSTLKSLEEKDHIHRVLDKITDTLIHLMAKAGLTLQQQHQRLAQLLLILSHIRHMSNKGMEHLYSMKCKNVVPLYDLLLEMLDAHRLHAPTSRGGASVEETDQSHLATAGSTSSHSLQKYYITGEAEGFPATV
As to the kind of experiment: Activation of human estrogen receptor alpha expressed in HEK293 cells at 10 uM beta-galactosidase reporter gene assay relative to control. A digest of the protocol:
(§1)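 Luciferase reporter in transiently transfected HEK293 cells. Cells received 5 ng ERα or ERβ vector, ERE2-TATA luciferase reporter and pCMVβ by calcium phosphate for 4 h. Compound at 10 µM for 24 h in phenol-free medium with delipidated serum. β-Gal-normalized luciferase expressed as fold activation over vehicle (0.1% v/v). Means ± SEM of ≥3 transfections.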
(In general: A reporter such as luciferase makes a cellular process visible.)

Assay [2] addresses T1, Estrogen receptor (Homo sapiens). As to the kind of experiment: Activation of human estrogen receptor alpha expressed in HEK293 cells at 10 uM in presence of ICI-182780 beta-galactosidase reporter gene assay relative to control. A digest of the protocol:
(§2)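 Antagonism format: transfection as for the agonist assay (ERα or ERβ vector, ERE2-TATA-LUC, pCMVβ; 4 h). Medium then contained 10 µM compound plus 1000 nM ICI-182,780 or vehicle for 24 h. β-Gal-normalized luciferase given as fold activation relative to vehicle. Means ± SEM of ≥3 independent transfections.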

The target in assay [3] is Estrogen receptor beta (Homo sapiens) (UniProt Q92731). As to the kind of experiment: Activation of human estrogen receptor beta expressed in HEK293 cells at 10 uM in presence of ICI-182781 beta-galactosidase reporter gene assay relative to control. A digest of the protocol: as §2
Chain of Estrogen receptor beta (Homo sapiens) (Q92731 whole entry): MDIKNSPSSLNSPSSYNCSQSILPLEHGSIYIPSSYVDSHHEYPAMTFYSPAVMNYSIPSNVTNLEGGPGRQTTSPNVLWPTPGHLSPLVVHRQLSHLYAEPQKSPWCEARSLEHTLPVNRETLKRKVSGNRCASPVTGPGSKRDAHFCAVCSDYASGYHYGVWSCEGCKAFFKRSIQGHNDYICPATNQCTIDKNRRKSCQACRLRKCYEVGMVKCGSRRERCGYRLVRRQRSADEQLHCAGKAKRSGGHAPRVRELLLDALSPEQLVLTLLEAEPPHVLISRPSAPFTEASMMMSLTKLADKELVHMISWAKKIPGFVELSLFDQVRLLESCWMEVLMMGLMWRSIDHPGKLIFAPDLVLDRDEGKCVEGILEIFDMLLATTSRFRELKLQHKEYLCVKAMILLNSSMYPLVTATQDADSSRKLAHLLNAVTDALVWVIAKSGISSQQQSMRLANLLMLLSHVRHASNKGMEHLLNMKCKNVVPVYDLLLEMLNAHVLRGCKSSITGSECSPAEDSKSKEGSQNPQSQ
The target is the same in assay [4]. Briefly: Activation of human estrogen receptor beta expressed in HEK293 cells at 10 uM beta-galactosidase reporter gene assay relative to control. The gist of the method:
as §1

Assay [5] shares this target. Briefly: Activation of human estrogen receptor beta expressed in HEK293 cells at 10 uM beta-galactosidase reporter gene assay relative to 3,17-beta-estradiol. The gist of the method: (§3)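 HEK293 cells seeded a day ahead in phenol-free DMEM with 5% delipidated FBS. Calcium phosphate transfection for 4 h with 5 ng ERα or ERβ expression vector, 75 ng pERE2TATA-LUC reporter and 20 ng pCMVβ control. Test compound at 10 µM (vehicle 0.1% v/v) for 24 h. Luciferase normalized to β-galactosidase. Activity = 100% × (test − vehicle)/(10 nM E2 − vehicle). Mean of ≥3 independent transfections.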

Assay [6] deals with T1, Estrogen receptor (Homo sapiens). As to the kind of experiment: Activation of human estrogen receptor alpha expressed in HEK293 cells at 10 uM by beta-galactosidase reporter gene assay relative to 3,17 beta-estradiol. A digest of the protocol: as §3

Regarding `COC(CC(=O)Cc1ccccc1)Cc1ccc2ccccc2c1` (racemic), the Activity in assay [1] came to 22.9; in assay [2], 1.6; in assay [3], 0.7; in assay [4], 4.2; in assay [5], 4.7%; in assay [6] it was 48.1%.

For `c1ccc(CCC2=NOC(CCc3ccccc3)C2)cc1` (single isomer, unassigned; 18b), the Activity was 126 in assay [1], 1 in assay [2], -0.4% in assay [5] and 43.9% in assay [6].

Take `O=C(CCc1ccccc1)CC(=O)Cc1ccccc1`: the Activity was 8.7 in assay [1], 1 in assay [2], 1.4% in assay [5] and 24.3% in assay [6].

In the case of `COC(CC(=O)Cc1cccc2ccccc12)Cc1cccc2ccccc12` (single isomer, unassigned; 64b), the Activity in assay [1] was determined as 26.1; in assay [2], 1.1; in assay [5] it was 0.4%; in assay [6], 23.9%.

On to `c1ccc(CCC2=NOC(Cc3ccc4ccccc4c3)C2)cc1` (single isomer, unassigned; 53b), for which the Activity in assay [5] stood at 3.8%; in assay [6] it was 13%.

Regarding `c1ccc(CCC2=NOC(Cc3cccc4ccccc34)C2)cc1` (single isomer, unassigned; 52a), the Activity in assay [5] stood at 10.5%; in assay [6], 34.1%.

Take `CS(C)=C(C(=O)CCc1ccccc1)C(=O)CCc1ccccc1`: the results for the Activity in assay [5] and in assay [6] were 0.3% and 1%, respectively.

On to `COC(CC(=O)CCCc1ccccc1)Cc1ccccc1` (configuration not stated), for which the Activity in assay [5] is 30.4%; in assay [6] it was 24.5%.

On to `Oc1ccccc1CCC1=NOC(Cc2ccc(F)cc2)C1` (single isomer, unassigned; 73a), for which the Activity stood at 3.4% in assay [5] and 82% in assay [6].

Take `COC(CC(=O)Cc1ccc(F)cc1)Cc1cccc2ccccc12` (single isomer, unassigned; 62a): the Activity in assay [5] is -0.6%; in assay [6] it was 0.2%.

For `O=C(CCc1ccccc1)CC(=O)CCc1ccccc1`, the values for the Activity in assay [5] and in assay [6] were 0.3% and 0.6%, respectively.

These data come from ChEMBL document CHEMBL1150775, “Synthesis and evaluation of estrogen agonism of diaryl 4,5-dihydroisoxazoles, 3-hydroxyketones, 3-methoxyketones, and 1,3-diketones: a compound set forming a 4D molecular library” (J Med Chem, 2008).
